The text below walks through data of ChEMBL document CHEMBL3351648, “Synthesis and pharmacological evaluation of 6-aminonicotinic acid analogues as novel GABA(A) receptor agonists” (Eur J Med Chem, 2014).

Structures are written as SMILES. The source made the active and inactive calls. The rule behind the calls is not given here.

For data set [1], the target named is GABA A receptor alpha-3/beta-2/gamma-2 (Homo sapiens) (UniProt P47870+P18507+P34903). Description: Agonist activity at human GABAAalpha3beta2gamma2S receptor expressed in tsA-201cells by FLIPR membrane potential blue assay relative to GABA.
The target in data set [2] is GABA-A receptor; alpha-1/beta-2/gamma-2 (Homo sapiens) (UniProt P14867+P47870+P18507). Description: Agonist activity at human GABAAalpha1beta2gamma2S receptor expressed in tsA-201cells at 1 mM by FLIPR membrane potential blue assay. In kind it is cell-based. Put shortly:
(§1)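 Transfected tsA201 cells (α1β2γ2S or ρ1) were loaded with membrane-potential dye in Krebs buffer pH 7.4 for 30 min at 37 °C. Compound was applied at a single 1 mM concentration. Response was read as fluorescence change at 560 nm emission before versus after addition, in duplicate on ≥3 occasions.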

Data set [3] concerns the target T1, GABA A receptor alpha-2/beta-2/gamma-2 (Homo sapiens, UniProt P18507+P47869+P47870).
T1 sequence (P47870 whole entry): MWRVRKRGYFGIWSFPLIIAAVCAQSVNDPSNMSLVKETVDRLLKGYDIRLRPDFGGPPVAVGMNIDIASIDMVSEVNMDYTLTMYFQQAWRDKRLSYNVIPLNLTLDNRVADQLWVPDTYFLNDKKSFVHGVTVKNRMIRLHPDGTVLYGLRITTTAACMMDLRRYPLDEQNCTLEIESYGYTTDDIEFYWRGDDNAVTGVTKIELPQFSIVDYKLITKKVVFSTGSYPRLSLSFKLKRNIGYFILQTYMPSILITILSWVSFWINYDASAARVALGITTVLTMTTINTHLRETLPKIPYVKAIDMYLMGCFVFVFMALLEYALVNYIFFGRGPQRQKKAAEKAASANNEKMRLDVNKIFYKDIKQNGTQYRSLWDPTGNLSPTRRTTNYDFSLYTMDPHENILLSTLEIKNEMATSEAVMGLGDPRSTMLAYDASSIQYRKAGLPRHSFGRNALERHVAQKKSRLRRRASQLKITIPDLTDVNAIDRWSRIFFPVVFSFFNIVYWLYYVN
T1 sequence (P18507 whole entry): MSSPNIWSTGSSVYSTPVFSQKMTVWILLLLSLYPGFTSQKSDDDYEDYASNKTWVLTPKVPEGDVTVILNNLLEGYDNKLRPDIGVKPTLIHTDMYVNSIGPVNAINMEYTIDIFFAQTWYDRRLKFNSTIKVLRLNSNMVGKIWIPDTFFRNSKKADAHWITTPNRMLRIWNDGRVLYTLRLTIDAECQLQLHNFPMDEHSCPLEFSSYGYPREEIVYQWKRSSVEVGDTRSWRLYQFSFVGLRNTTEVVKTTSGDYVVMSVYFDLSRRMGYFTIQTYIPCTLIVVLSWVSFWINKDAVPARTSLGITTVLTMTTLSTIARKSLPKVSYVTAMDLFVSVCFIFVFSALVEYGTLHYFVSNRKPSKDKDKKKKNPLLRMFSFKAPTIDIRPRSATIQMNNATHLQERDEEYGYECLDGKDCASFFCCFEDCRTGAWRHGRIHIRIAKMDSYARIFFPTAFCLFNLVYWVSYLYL
T1 sequence (P47869 whole entry): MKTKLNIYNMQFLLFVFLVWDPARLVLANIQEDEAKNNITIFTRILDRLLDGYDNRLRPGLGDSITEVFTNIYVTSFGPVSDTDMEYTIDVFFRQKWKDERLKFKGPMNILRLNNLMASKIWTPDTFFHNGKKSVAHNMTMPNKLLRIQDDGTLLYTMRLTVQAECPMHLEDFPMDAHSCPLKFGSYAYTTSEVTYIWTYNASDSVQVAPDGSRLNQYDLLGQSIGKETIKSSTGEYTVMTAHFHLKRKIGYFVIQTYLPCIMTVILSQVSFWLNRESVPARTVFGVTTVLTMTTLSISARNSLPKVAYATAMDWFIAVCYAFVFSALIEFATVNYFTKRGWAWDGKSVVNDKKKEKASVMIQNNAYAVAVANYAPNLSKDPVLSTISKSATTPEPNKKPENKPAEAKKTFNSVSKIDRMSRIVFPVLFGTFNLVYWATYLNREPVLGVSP
Description: Agonist activity at human GABAAalpha2beta2gamma2S receptor expressed in tsA-201cells by FLIPR membrane potential blue assay. A digest of the protocol:
(§2)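 tsA201 cells (8×10^5 per 6 cm dish) were transfected with α1, α2, α3 or α5 plus β2 and γ2S cDNAs (1:1:3), or with ρ1 alone. Next day cells were replated into poly-D-lysine 96-well plates. After 16–24 h they were washed with Krebs buffer pH 7.4, given membrane-potential dye, held 30 min at 37 °C, and read at 560 nm emission. Concentration-response curves used ΔFU before versus after agonist; duplicates were run ≥3 times.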

Data set [4] addresses T2, Gamma-aminobutyric acid receptor subunit rho-1 (Homo sapiens, UniProt P24046). Description: Agonist activity at human GABAA rho1 expressed in tsA-201cells at 1 mM by FLIPR membrane potential blue assay. The format is cell-based. Put shortly:
as §1

Data set [5] can be described thus: Agonist activity at human GABAAalpha5beta2gamma2S receptor expressed in tsA-201cells by FLIPR membrane potential blue assay. In kind it is cell membranes.
The target of data set [6] is T3, GABA-A receptor; alpha-1/beta-2/gamma-2 (Homo sapiens, UniProt P14867+P47870+P18507).
T3 sequence (P14867 whole entry): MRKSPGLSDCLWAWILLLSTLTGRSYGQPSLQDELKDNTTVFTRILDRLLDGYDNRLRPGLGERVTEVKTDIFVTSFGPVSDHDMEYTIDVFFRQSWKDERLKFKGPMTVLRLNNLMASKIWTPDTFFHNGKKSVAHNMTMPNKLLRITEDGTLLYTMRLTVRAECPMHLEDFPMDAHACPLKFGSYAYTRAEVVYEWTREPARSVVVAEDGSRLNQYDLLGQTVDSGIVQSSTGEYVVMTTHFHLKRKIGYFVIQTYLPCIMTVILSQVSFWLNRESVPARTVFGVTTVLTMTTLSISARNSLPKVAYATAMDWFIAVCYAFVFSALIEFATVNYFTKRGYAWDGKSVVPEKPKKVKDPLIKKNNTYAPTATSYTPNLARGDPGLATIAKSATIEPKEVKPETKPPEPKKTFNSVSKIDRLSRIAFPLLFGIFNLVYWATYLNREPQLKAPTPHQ
T3 sequence (P47870 whole entry): T1 sequence (P47870 whole entry)
T3 sequence (P18507 whole entry): T1 sequence (P18507 whole entry)
The experiment in a line: (§3) Agonist activity at human GABAAalpha1beta2gamma2S receptor expressed in tsA-201cells by FLIPR membrane potential blue assay. To be noted: tsa-201. Put shortly:
as §2

Data set [7] addresses T4, GABA A receptor alpha-3/beta-2/gamma-2 (Homo sapiens, UniProt P18507+P34903+P47870).
T4 sequence (P47870 whole entry): T1 sequence (P47870 whole entry)
T4 sequence (P18507 whole entry): T1 sequence (P18507 whole entry)
T4 sequence (P34903 whole entry): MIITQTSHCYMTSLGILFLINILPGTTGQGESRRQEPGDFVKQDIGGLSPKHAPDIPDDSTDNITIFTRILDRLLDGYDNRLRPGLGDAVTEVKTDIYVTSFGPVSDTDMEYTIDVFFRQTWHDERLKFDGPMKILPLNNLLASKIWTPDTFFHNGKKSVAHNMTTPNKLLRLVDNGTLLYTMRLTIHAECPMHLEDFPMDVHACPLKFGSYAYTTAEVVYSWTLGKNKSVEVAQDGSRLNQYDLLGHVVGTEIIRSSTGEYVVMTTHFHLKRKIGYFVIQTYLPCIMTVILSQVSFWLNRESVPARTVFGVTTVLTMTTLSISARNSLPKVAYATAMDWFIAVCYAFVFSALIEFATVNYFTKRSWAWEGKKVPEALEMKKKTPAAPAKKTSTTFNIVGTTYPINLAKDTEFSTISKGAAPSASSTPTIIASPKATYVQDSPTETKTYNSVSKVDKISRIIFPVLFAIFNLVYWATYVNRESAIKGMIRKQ
The experiment in a line: Agonist activity at human GABAAalpha3beta2gamma2S receptor expressed in tsA-201cells by FLIPR membrane potential blue assay. Put shortly:
as §2

The target in data set [8] is T2, Gamma-aminobutyric acid receptor subunit rho-1. The experiment in a line: Agonist activity at human GABAA rho1 expressed in tsA-201cells by FLIPR membrane potential blue assay relative to GABA.
In data set [9] the test system is tsA-201. The experiment in a line: Agonist activity at human GABAAalpha5beta2gamma2S receptor expressed in tsA-201cells by FLIPR membrane potential blue assay relative to GABA.
In data set [10] the target is GABA A receptor alpha-2/beta-2/gamma-2 (Homo sapiens) (UniProt P47870+P18507+P47869). The experiment in a line: Agonist activity at human GABAAalpha2beta2gamma2S receptor expressed in tsA-201cells by FLIPR membrane potential blue assay relative to GABA.
Data set [11] deals with GABA-A receptor; anion channel. The experiment in a line: Displacement of [3H]muscimol from GABAA receptor in SPRD rat brain synaptic membranes by scintillation counting method. The format is cell membranes. A digest of the protocol: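 Rat synaptic membranes were thawed, homogenized in ice-cold 50 mM Tris-HCl pH 7.4, and spun at 48,000g for 10 min at 4 °C, with the wash repeated four times. Incubation was with 5 nM [3H]muscimol (final) and varying test concentrations for 60 min at 0 °C, then GF/C filtration and scintillation counting.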
For orientation: Loss of bound radioactivity is the signal in a displacement assay; it reports binding, not function.

For data set [12], the target named is T2, Gamma-aminobutyric acid receptor subunit rho-1. Description: Agonist activity at human GABAA rho1 expressed in tsA-201cells by FLIPR membrane potential blue assay. Conditions: tsa-201. A digest of the protocol: as §2
Data set [13] in a line: Dissociation constant, pKa of the compound by diode array detector method. In kind it is physicochemical. Put shortly: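 pKa was determined by titration in methanol cosolvent at 23–48%, with three titrations per compound. An in-line diode-array detector recorded UV-Vis spectra, and the titration was mapped against the spectra of the protonated and unprotonated species.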

Data set [14] deals with T5, GABA-A receptor; alpha-1/beta-2/gamma-2 (Homo sapiens, UniProt P14867+P18507+P47870).
T5 sequence (P14867 whole entry): T3 sequence (P14867 whole entry)
T5 sequence (P47870 whole entry): T1 sequence (P47870 whole entry)
T5 sequence (P18507 whole entry): T1 sequence (P18507 whole entry)
Described as §3. To be noted: read-out: EC50. Put shortly:
as §2

T2 sequence (P24046 whole entry): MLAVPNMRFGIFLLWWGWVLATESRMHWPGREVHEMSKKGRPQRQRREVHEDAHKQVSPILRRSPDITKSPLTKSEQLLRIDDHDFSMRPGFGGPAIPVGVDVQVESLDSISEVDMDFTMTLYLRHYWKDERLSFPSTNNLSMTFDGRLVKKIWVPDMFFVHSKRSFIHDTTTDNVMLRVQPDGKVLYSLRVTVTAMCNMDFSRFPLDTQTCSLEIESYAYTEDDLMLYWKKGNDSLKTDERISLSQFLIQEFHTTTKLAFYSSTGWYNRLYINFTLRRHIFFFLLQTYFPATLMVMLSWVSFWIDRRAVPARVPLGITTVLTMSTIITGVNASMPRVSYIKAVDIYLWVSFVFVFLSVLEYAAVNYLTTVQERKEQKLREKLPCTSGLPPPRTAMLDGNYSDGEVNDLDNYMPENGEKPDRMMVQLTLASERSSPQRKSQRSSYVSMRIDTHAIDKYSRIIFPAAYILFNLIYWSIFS

What is called EC50 is the concentration at which the effect is half-maximal. As usually defined, the pEC50 is the EC50 on a negative log10 scale, so that one unit is a factor of ten. A word on the Ki: it is a measure of affinity in units of concentration, obtained from inhibition or displacement. As for `O=C(O)C1CCNCC1` [ISONIPECOTIC ACID], the Rmax in [1] was determined as 85%; in [2], 66%; in data set [9], 115%; in [10], 85%. The EC50 in data set [3] is 24 µM; in data set [5], 2.8 µM; in [6], “Active”; in data set [7], 17 µM; in data set [12], “Active”. In addition, the outcome in data set [4] was Active. This compound had a pEC50 in data set [5] of 5.54. Besides, in [8], the Rmax result is “inactive”. Besides, in data set [11], the Ki was found to be 0.51 µM.
The term pKa denotes the pH at which an ionisable group is half protonated. A lower pKa goes with a group that gives up its proton readily. Usually pKi stands for the negative decadic logarithm of the Ki, by convention in mol/L. `O=C(O)C1CN=CNC1` (stereo not drawn) returned an Rmax in [2] of 25%. The EC50 entry in [6] was “Active”. In addition, in data set [13], the pKa stood at 12.2. In data set [11], this compound returned a Ki of 5.3 µM and a pKi of 5.29.
Consider `Cc1cc(N)ncc1C(=O)O`, for which the result in [4] was Active. For the same compound, the EC50 in [14] is > 1000 µM; in data set [12] it was “Active”. In addition, the negative logarithm of the EC50 (pEC50) in [6] is on record as < 3. Further, in data set [11], the affinity corresponds to a Ki of 3.6 µM.
